From PubChem
Platelet DG rel: platelet dense granule release activity | inhibition, %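 (compounds screened at 7.5 µM in platelet-rich plasma)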 | actives 0.22% (n = 300,000) | human platelet-rich plasma, SFLLRN dense granule ATP release, luminescence;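 active = mean replicate score, as percent of positive control, at or above 50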
TRPC4 act: activators of mouse TRPC4 channel. Q9QUQ5. HEK293 TRPC4beta/mu-opioid, Fluo4 calcium fluorescence; stronger effect = higher value. B-score at 10 µM. actives 0.49% (n = 310,000). AID 2237;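 active = B-score above 5 SD of library B-scores, and initial fluorescence ratio not above library mean plus 5 SD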;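 also: positive B-score marks a calcium rise read as TRPC4 activation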
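System: HEK293 cells stably co-expressing mouse TRPC4beta and mu-opioid receptor; Schedule: Fluo4 dye loading 45 min at room temperature, 110 s recording; Detection: Fluo4 fluorescence, kinetic; Evaluation: B-scored integrated calcium fluorescence ratio; Controls: buffer (low) and maximal DAMGO (high).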
TRPC4 inh: inhibitors of mouse TRPC4 channel; Q9QUQ5; HEK293 TRPC4beta/mu-opioid, DAMGO-evoked Fluo4 calcium flux; stronger effect = lower value; B-score at 10 µM; actives 0.39% (n = 300,000); AID 2247;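 active = B-score over 3 SD under the library average, no early fluorescence shift, positive overall ratio signal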
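Signal: kinetic Fluo4 fluorescence imaging of calcium influx. Material: stable TRPC4beta/mu-opioid receptor HEK293 cells. Probe or stimulus: DAMGO in two steps, submaximal then maximal.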
TRPC4 PAM: allosterically enhances the mouse TRPC4 cation channel; actives 0.42% (n = 310,000); HEK293 TRPC4beta/mu-opioid, DAMGO EC20, Fluo-4 Ca2+ flux; stronger effect = higher value; B-score at 10 µM;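 active = B-score of calcium response area above 5 SD of library B-scores, with initial fluorescence ratio within 5 SD of library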;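 also: B-score of integrated fluorescence ratio over time as area under calcium response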
TRPC6 inhibitor: blocks the mouse TRPC6 cation channel. actives 1.1% (n = 310,000). AID 2553. HEK293-TRPC6, membrane potential dye, ACh-evoked depolarization; stronger effect = lower value. B-score at 10 µM;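 active = B-score under library mean minus 3 SD, initial fluorescence not abnormally high, positive integrated signal ratio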;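 also: B-score derived from integrated fluorescence ratio over the kinetic read; more negative B-score means stronger inhibition of depolarization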
TRPC6 activator: activates the mouse TRPC6 cation channel; Q61143; HEK293-TRPC6 membrane potential dye fluorescence; stronger effect = higher value; B-score at 10 µM; actives 0.13% (n = 310,000); AID 2550;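 active = B-score of the integrated fluorescence ratio above library mean plus 3 SD, and starting fluorescence ratio within library mean plus 5 SD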;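 also: higher score means more depolarization so channel activation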
* = called active by the depositor. Compounds with a hit are over-represented: about 2.5% of the library has one in this group of screens.

How did O=C(NCC1CCCO1)C1c2ccccc2C(=O)N1C1CCCCCCC1 (configuration not stated) do in these assays?
Platelet DG rel: -8; TRPC4 act: inactive; TRPC4 inh: inactive; TRPC4 PAM: inactive; TRPC6 inhibitor: inactive; TRPC6 activator: inactive

How did CCOc1ccc(NC(=O)CC2C(=O)N(CC)C(=S)N2CCN2CCOCC2)cc1 (configuration not stated) do in these assays?
Platelet DG rel: 8; TRPC4 act: inactive; TRPC4 inh: inactive; TRPC4 PAM: inactive; TRPC6 inhibitor: inactive; TRPC6 activator: inactive

How did CCOc1ccc(S(=O)(=O)N2CCOCC2)cc1NC(=O)CSCc1c(C)noc1C do in these assays?
Platelet DG rel: 6; TRPC4 act: inactive; TRPC4 inh: inactive; TRPC4 PAM: 10*; TRPC6 inhibitor: inactive; TRPC6 activator: inactive

What do the screens show for `C#CC(C)(C)NC(=O)c1sccc1Oc1ccc(F)cc1[N+](=O)[O-]`?
Platelet DG rel: 8; TRPC4 act: inactive; TRPC4 inh: inactive; TRPC4 PAM: inactive; TRPC6 inhibitor: inactive; TRPC6 activator: inactive

What do the screens show for `Cc1sc2ncnc(NCC(c3ccco3)N3CCCC3)c2c1C` (configuration not stated)?
Platelet DG rel: 0; TRPC4 act: 163*; TRPC4 inh: inactive; TRPC4 PAM: inactive; TRPC6 inhibitor: inactive; TRPC6 activator: inactive

What do the screens show for `CN(CC(=O)Nc1c(Cl)cccc1Cl)C(=O)c1ccc(-n2cncn2)c([N+](=O)[O-])c1`?
Platelet DG rel: -7; TRPC4 act: inactive; TRPC4 inh: inactive; TRPC4 PAM: inactive; TRPC6 inhibitor: inactive; TRPC6 activator: inactive

Results for Cc1cccc(C(=O)NNC(=S)NC(=O)c2cccs2)c1 ?
Platelet DG rel: 2; TRPC4 act: 212*; TRPC4 inh: inactive; TRPC4 PAM: inactive; TRPC6 inhibitor: inactive; TRPC6 activator: inactive

Results for Cc1ccc(C(=O)NC(=S)NNC(=O)c2ccc([N+](=O)[O-])cc2)cc1 ?
Platelet DG rel: 6; TRPC4 act: inactive; TRPC4 inh: inactive; TRPC4 PAM: inactive; TRPC6 inhibitor: inactive; TRPC6 activator: inactive

Results for COc1ccc(CSC(=N)N)cc1[N+](=O)[O-] ?
Platelet DG rel: 7; TRPC4 act: 53*; TRPC4 inh: inactive; TRPC4 PAM: inactive; TRPC6 inhibitor: inactive; TRPC6 activator: inactive

Results for Cc1ccc(C)c(CN2CCC(CNC(=O)Nc3ccc(Cl)cc3)CC2)c1 ?
Platelet DG rel: -4; TRPC4 act: inactive; TRPC4 inh: inactive; TRPC4 PAM: 14*; TRPC6 inhibitor: inactive; TRPC6 activator: inactive

How did CC(C)[C@H](NC(=O)N1CCn2c1nc1ccccc12)C(=O)NCC1CCCO1 (some centres not stated) do in these assays?
Platelet DG rel: -3; TRPC4 act: inactive; TRPC4 inh: inactive; TRPC4 PAM: inactive; TRPC6 inhibitor: inactive; TRPC6 activator: inactive

What do the screens show for `O=C(c1ccccc1F)N1CCN(c2ccc([N+](=O)[O-])c3ncccc23)CC1`?
Platelet DG rel: -2; TRPC4 act: inactive; TRPC4 inh: inactive; TRPC4 PAM: inactive; TRPC6 inhibitor: inactive; TRPC6 activator: inactive

How did CC1CCN(C(C(=O)NC2CCCCC2)c2cc3c(cc2[N+](=O)[O-])OCO3)CC1 (configuration not stated) do in these assays?
Platelet DG rel: 1; TRPC4 act: inactive; TRPC4 inh: inactive; TRPC4 PAM: 11*; TRPC6 inhibitor: inactive; TRPC6 activator: inactive

How did Cc1occc1C(=O)N/N=C/c1ccc2c(c1)OCO2 do in these assays?
Platelet DG rel: 126*; TRPC4 act: inactive; TRPC4 inh: inactive; TRPC4 PAM: inactive; TRPC6 inhibitor: inactive; TRPC6 activator: inactive

What do the screens show for `COc1ccc(-n2nnnc2SCC(=O)N2CCCC2)cc1OC`?
Platelet DG rel: 7; TRPC4 act: inactive; TRPC4 inh: inactive; TRPC4 PAM: inactive; TRPC6 inhibitor: inactive; TRPC6 activator: inactive

What do the screens show for `CCc1ccc(NC(=S)N(CCCN2CCN(C)CC2)Cc2cccs2)cc1`?
Platelet DG rel: 7; TRPC4 act: inactive; TRPC4 inh: inactive; TRPC4 PAM: 10*; TRPC6 inhibitor: inactive; TRPC6 activator: inactive

Results for COc1ccccc1COCC(O)CNCCc1ccc(C(F)(F)F)cc1 (configuration not stated) ?
Platelet DG rel: 18; TRPC4 act: inactive; TRPC4 inh: inactive; TRPC4 PAM: inactive; TRPC6 inhibitor: inactive; TRPC6 activator: inactive

What do the screens show for `CCS(=O)(=O)c1ccc(-c2csc(-c3ccccc3)n2)c(Cl)c1Cl`?
Platelet DG rel: -1; TRPC4 act: inactive; TRPC4 inh: inactive; TRPC4 PAM: inactive; TRPC6 inhibitor: inactive; TRPC6 activator: inactive

What do the screens show for `CC(=O)c1cc(N2CCC(C(=O)O)CC2)ccc1[N+](=O)[O-]`?
Platelet DG rel: -2; TRPC4 act: inactive; TRPC4 inh: inactive; TRPC4 PAM: inactive; TRPC6 inhibitor: inactive; TRPC6 activator: inactive

What do the screens show for `Cc1cc(C)c(C)c(S(=O)(=O)N2CCN(C(=O)C3CSC4(C)CCC(=O)N34)CC2)c1C` (configuration not stated)?
Platelet DG rel: 7; TRPC4 act: inactive; TRPC4 inh: inactive; TRPC4 PAM: inactive; TRPC6 inhibitor: inactive; TRPC6 activator: inactive

What do the screens show for `Cc1ccc2nc(SCC(=O)Nc3nnc(SCC(N)=O)s3)[nH]c2c1`?
Platelet DG rel: 26; TRPC4 act: inactive; TRPC4 inh: inactive; TRPC4 PAM: inactive; TRPC6 inhibitor: inactive; TRPC6 activator: inactive

Results for CC(C)(C)C(=O)Cn1c(=N)n(Cc2ccccc2)c2ccccc21 ?
Platelet DG rel: -1; TRPC4 act: inactive; TRPC4 inh: inactive; TRPC4 PAM: inactive; TRPC6 inhibitor: inactive; TRPC6 activator: inactive

What do the screens show for `COC(=O)C1=C(C(=O)OC)[C@@H]2N(C)c3ccc(OC)cc3[C@@]23C[C@@H](C(=O)OC)N(C(=O)c2cc(C)oc2C)C3=N1`?
Platelet DG rel: -3; TRPC4 act: inactive; TRPC4 inh: inactive; TRPC4 PAM: inactive; TRPC6 inhibitor: inactive; TRPC6 activator: inactive

What do the screens show for `Cc1ccc(C)c(NC2CCCCC2NS(=O)(=O)c2ccccc2)c1` (configuration not stated)?
Platelet DG rel: 20; TRPC4 act: inactive; TRPC4 inh: inactive; TRPC4 PAM: inactive; TRPC6 inhibitor: inactive; TRPC6 activator: inactive
